Laboratory results published in publication PMC2151523 (The Journal of General Physiology, 2006).
“And” between values parts separate entries of the source, which are not always exact repeats. Equal values may be shown once. Read-outs that look alike come from different tables or passages of the source.

How the values were obtained:
CNGA1 channels [1] = details: ref Flynn and Zagotta, 2001; cited from earlier work
[2] = target: T1, bovine rod CNGA1 channels (Bos taurus, UniProt Q00194); format: biochemical; details: for δ (Woodhull fit, best-fit): four blockers in the same patch (Fig. 4 C)
T1 sequence (Q00194 1-690): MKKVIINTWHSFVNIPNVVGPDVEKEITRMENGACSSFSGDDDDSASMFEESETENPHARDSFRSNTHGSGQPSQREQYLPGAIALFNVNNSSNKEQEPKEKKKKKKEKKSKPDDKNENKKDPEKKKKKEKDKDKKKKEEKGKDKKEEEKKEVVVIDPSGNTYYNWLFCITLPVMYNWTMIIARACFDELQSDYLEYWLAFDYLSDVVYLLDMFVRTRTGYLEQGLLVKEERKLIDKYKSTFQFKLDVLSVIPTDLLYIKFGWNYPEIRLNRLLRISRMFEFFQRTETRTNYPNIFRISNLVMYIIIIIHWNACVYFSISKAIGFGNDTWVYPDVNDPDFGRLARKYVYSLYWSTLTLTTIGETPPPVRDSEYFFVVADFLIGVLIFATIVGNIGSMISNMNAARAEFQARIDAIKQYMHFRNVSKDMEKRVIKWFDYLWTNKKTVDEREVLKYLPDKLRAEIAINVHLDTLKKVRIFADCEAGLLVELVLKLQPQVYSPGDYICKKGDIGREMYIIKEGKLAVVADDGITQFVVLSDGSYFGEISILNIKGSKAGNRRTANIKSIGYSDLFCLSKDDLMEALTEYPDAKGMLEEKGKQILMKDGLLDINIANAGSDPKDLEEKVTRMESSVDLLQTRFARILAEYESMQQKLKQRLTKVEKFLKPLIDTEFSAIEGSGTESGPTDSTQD
Procedure, shortened: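 Inside-out patches from HEK293 cells expressing bovine rod CNGA1. Bath and pipette solution: 160 mM NaCl, 1 mM EGTA, 1 mM EDTA, 10 mM HEPES, pH 7.4. Currents were elicited with 1 mM cGMP by steps from −80 to +80 mV in 20 mV increments from a 0 mV holding potential. Records without cGMP were subtracted, and blocker was added to the bath. Block was read 10–40 s after exchange, at the end of the +80 mV pulse. KD and n came from a Hill fit. δ came from Woodhull fits of per-voltage KD and was averaged over 10 patches. Comparisons were made in the same patch and bracketed by controls.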

CNGA1 channels [3] = details: cited from earlier work
[4] = test system: 391C cysteine-less CNGA1 channels; format: biochemical, bovine; details: for modification rate open state versus closed state: average rates (Fig. 11 D)
Procedure, shortened: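 391C channels were expressed in Xenopus oocytes and recorded 3–5 d after cRNA injection. Solutions contained 120 mM NaCl, 1 mM EGTA, 1 mM EDTA, 10 mM HEPES, pH 7.4. MTS reagent was applied for 2 s at 0 mV, with 2 mM cGMP (open state) or without it (closed state). Current was then monitored by a 50-ms step to +80 mV in 2 mM cGMP. Each value is the mean of at least three experiments.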

Kv channels = details: cysteine at valine of PVP region; ref Liu et al., 1997; cited from earlier work
391C CNGA1 channels = test: Cd2+ inhibition in the closed state and its slowing by blocker; format: biochemical, bovine
CNGA1 channel = target: T2, CNGA1 channel (Bos taurus, UniProt Q00194); test: Single channel recordings of blockade, inside-out patches; format: biochemical, bovine; details: +70 mV, 2 mM cGMP
T2 sequence (Q00194 1-690): T1 sequence (Q00194 1-690)
Procedure, shortened: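 Single-channel recordings were made in inside-out patches with 7–10 MΩ pipettes at +70 mV with saturating 2 mM cGMP. Signals were sampled at 20 kHz, Bessel-filtered at 5 kHz, then digitally filtered at 2 kHz. Amplitude histograms (40 s of record) were fitted with two Gaussians. Open dwell-time distributions were fitted with two exponentials. τ2 was normalised to its blocker-free value, and its dose response was fitted with a Hill equation.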

[5] = read-out: average KD0, 0 mV, average of several patches
[6] = 500 μM reagent, estimated from τ

In the case of `CS(=O)(=O)SCCN` [MTSEA, amino ethyl-MTS], the “modification rates in both closed and open state” value (CNGA1 channels [1]) is given as 10^3–10^4 M^−1s^−1.
For `CCC[N+](CC)(CC)CC` [C3-TEA], the “average δ” value ([2]; average of several patches) was −0.40 ± 0.08 and the Kd [2, 5] was 31 mM.
In the case of `Cc1cc(N)c2ccccc2[n+]1CCCCCCCCCC[n+]1c(C)cc(N)c2ccccc21` [dequalinium], the “apparent affinity for closed channels compared with open channels” value (CNGA1 channels [3]; ref Rosenbaum et al., 2004) is given as “three- to fivefold”.
With `CCCCCC[N+](CC)(CC)CC` [C6-TEA, hexyltriethylammonium] the “average δ” value ([2]; average of several patches) was −0.48 ± 0.02, the “δ (Woodhull fit, best-fit)” value ([2]; 1 mM cGMP) was −0.53 ± 0.02 and the Kd [2, 5] was 5 mM.
For `CCCC[N+](CC)(CC)CC` [C4-TEA], the “average δ” value ([2]; average of several patches) was −0.40 ± 0.03, the “δ (Woodhull fit, best-fit)” value ([2]; 1 mM cGMP) was −0.45 ± 0.02 and the Kd [2, 5] was 11 mM.
In the case of `CC[N+](CC)(CC)CCSS(C)(=O)=O` [MTSTEA], the “modification rate open state versus closed state” value [4] is reported as “three to seven”.
With `CC[N+](CC)(CC)CCCSS(C)(=O)=O` [MTS-PtrEA] the “time constant τ of modification, open state” value ([4]; 500 μM reagent, 2 mM cGMP) was 5.7 ± 0.3 s, the “time constant τ of modification, closed state” value ([4]; 500 μM reagent, absence of cGMP) was 27 ± 1 s and the “modification rate, closed state” value [4, 6] was 74 M⁻¹ s⁻¹. For the same compound, the “modification rate, open state” value [4, 6] was 351 M⁻¹ s⁻¹ and the “modification rate open state versus closed state” value [4] was “three to seven”.
In the case of `C[N+](C)(C)CCSS(C)(=O)=O` [MTSET, trimethylammonium ethyl-MTS], the “modification rate in the closed state” value (Kv channels) is listed as 1 M⁻¹ s⁻¹ and the “state-dependent accessibility (modification rate)” value (Kv channels) is listed as ~10^6 M^−1s^−1.
In the case of `CCCCCCCCCC[N+](C)(C)C` [C10-TMA, decyl-trimethyl ammonium], the “difference in apparent affinity as compared with C10-TEA” value ([2]; 50 μM, +80 mV, 1 mM cGMP) is reported as 1.8 fold.
With `[Cl][Cd][Cl]` [Cd^2+, CdCl2] the “time constant τ of current inhibition by Cd2+, closed state” value (391C CNGA1 channels; 6 μM Cd2+, no cGMP, no blocker) was 2.64 ± 0.08 s, the “effect on cysteine-less wild-type channels” value (391C CNGA1 channels; 50 μM Cd2+, unpublished data) was “no effect” and the “recovery of current inhibition” value (391C CNGA1 channels; unpublished data) was 20–40%. The “time course τ of recovery of current inhibition” value (391C CNGA1 channels; unpublished data) was roughly 100 s.
In the case of `CCCCNc1ccc(C(=O)OCCN(C)C)cc1` [Tetracaine, tetracaine], the “apparent affinity in the closed state compared with the open state” value (CNGA1 channels [3]; ref Fodor et al., 1997b, Ghatpande et al., 2003) is listed as ~10^3 times higher.
With `CCCCCCCCCC[N+](CC)(CC)CC` [C10-TEA, decyltriethyl ammonium] the “extent of blockade at subsaturating versus saturating cGMP” value ([2]; 5 μM blocker, +80 mV) was “Blockade was larger at subsaturating levels of cGMP”, the “blockade levels under saturating cGMP, cIMP or cAMP” value ([2]; 15 μM blocker, +80 mV, 16 mM agonist) was “Blockade levels were larger for cIMP and cAMP” and the Hill coefficient n ([2]; +80 mV, 1 mM cGMP, one patch (Fig. 2 A)) was 1.19 ± 0.04. The “δ (Woodhull fit, best-fit)” value ([2]; 1 mM cGMP) was −0.44 ± 0.01, the Kd [2, 5] was 0.05 ± 0.01 mM and the Kd ([2]; read-out: average KDc, four different patches) was 0.0023 ± 0.0006 mM. The “amplitude for the open state” value (CNGA1 channel; 5 μM blocker) was 2.317 ± 0.002 pA, the “area of the nonconductive level in current histogram” value (CNGA1 channel; 5 μM blocker, 5% without blocker) was 26% and the “area of the open state in amplitude histogram” value (CNGA1 channel; 5 μM blocker, 95% without blocker) was 74%. For the same compound, the “open dwell-time fraction A1” value (CNGA1 channel; 25 μM blocker) was 0.19, the “open dwell-time fraction A2” value (CNGA1 channel; 25 μM blocker) was 0.81 and the “open dwell-time fast component τ1” value (CNGA1 channel; 25 μM blocker, 0.7 ms in control) was ~0.7 ms and 0.6 ms. The “apparent mean open time of the main (slow) component, τ2” value (CNGA1 channel; 25 μM blocker, 12.2 ms in control) was 3.74 ms and 3.7 ms.
In the case of `CCCCCCCC[N+](CC)(CC)CC` [C8-TEA], the “δ (Woodhull fit, best-fit)” value ([2]; 1 mM cGMP) is reported as −0.44 ± 0.02 and the Kd [2, 5] is reported as 0.9 ± 0.2 mM.
With `CC[N+](CC)(CC)CC` [TEA, tetraethylammonium] the reduction in current ([2]; 5 mM blocker, +80 mV, 1 mM cGMP) was roughly 35%, the “average δ” value ([2]; average of several patches) was −0.31 ± 0.04 and the Kd [2, 5] was 35 mM.
